These results are taken from ChEMBL document CHEMBL4219135, “Discovery of Hydrolysis-Resistant Isoindoline N-Acyl Amino Acid Analogues that Stimulate Mitochondrial Respiration” (J Med Chem, 2018).

Data set [1] relates to C2C12. Description: Uncoupling activity in mouse C2C12 cells assessed as induction of SLC25-mediated mitochondrial respiration at 50 uM mixed for 2 mins measured after 2 mins post mixing relative to basal oligomycin-treated respiration. The class given is cell-based. The gist of the method: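 C2C12 cells seeded 35,000/well, assayed next day in Seahorse XF24 respiration buffer (DMEM, pyruvate, 20 mM glucose) after 1 h CO2-free. Sequential injections: oligomycin 1 μM, compound 50 μM, FCCP 0.2 μM, rotenone 3 μM final; cycles of 2 min mix, 2 min measure. Cycle 6 set to 100%; maximal respiration over cycles 7–15 reported. n=3–6.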

Data set [2] concerns the target T1, N-fatty-acyl-amino acid synthase/hydrolase PM20D1 (Mus musculus, UniProt Q8C165).
T1 sequence (Q8C165 whole entry): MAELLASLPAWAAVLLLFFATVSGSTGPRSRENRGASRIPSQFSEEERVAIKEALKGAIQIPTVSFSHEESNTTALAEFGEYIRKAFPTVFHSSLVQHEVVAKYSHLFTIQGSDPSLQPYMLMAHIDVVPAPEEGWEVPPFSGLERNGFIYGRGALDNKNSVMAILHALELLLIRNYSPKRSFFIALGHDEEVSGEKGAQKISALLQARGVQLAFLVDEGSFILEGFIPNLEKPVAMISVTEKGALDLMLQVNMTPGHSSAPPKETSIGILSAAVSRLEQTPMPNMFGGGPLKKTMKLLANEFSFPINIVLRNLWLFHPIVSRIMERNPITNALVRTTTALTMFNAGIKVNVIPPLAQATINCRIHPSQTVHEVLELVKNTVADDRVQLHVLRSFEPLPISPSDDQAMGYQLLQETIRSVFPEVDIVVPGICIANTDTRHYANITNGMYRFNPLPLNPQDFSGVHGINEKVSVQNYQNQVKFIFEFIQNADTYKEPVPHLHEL
Description: Metabolic stability assessed as recombinant mouse 6xHis/FLAG-tagged PM20D1-mediated hydrolysis by measuring parent compound remaining at 100 nmol after 1 hr by LC-MS method. The class given is ADME. Particulars: in the assay text read “at 10 nmol” for “at 100 nmol”. The gist of the method: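 Murine PM20D1–6xHis-Flag expressed transiently in 293T cells, Flag-M2 purified from serum-free conditioned medium. 10 nmol compound in 100 μl PBS (100 μM) with enzyme or PBS, 1 h at 37 °C; quenched in chloroform:methanol with d31-palmitate internal standard; intact substrate and released fatty acid quantified by LC-MS. Means ± SEM, n=3.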

The nature of data set [3]: Half life in mouse liver microsomes at 1 uM after 60 mins in presence of NADPH by LC-MS/MS analysis. Type of data set: ADME, microsome. The gist of the method:
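Test compound at 1 μM with 1 mg/mL mouse liver microsomes in 100 mM KPi pH 7.4, 37C with shaking; started with NADPH (1 mM final), -NADPH controls included. Samples at 0, 5, 10, 20, 40, 60 min quenched in 5X acetonitrile, filtered, LC-MS/MS; data log transformed to half-life.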
For orientation: Liver microsomes are a subcellular fraction often used to study metabolism.

The subject of data set [4] is Mus musculus. Kind of data set: Anti-obesity activity against DIO mouse assessed as reduction in body weight gain by measuring net weight change at 10 mg/kg, ip administered daily for 7 consecutive days (reference value: 1.1 +/- 0.1 g). The class given is functional.
Data set [5] deals with Mus musculus. Description: Anti-obesity activity against DIO mouse assessed as reduction in body weight gain by measuring net weight change at 25 mg/kg, ip administered daily for 7 consecutive days (reference value: 1.1 +/- 0.1 g). Type of data set: functional.
For data set [6], the system named is Mus musculus. Kind of data set: Anti-obesity activity against DIO mouse assessed as reduction in body weight gain by measuring net weight change at 5 mg/kg, ip administered daily for 7 consecutive days (reference value: 1.1 +/- 0.1 g). The class given is functional, organism-based.
For data set [7], the system named is Mus musculus. Description: Anti-obesity activity against ip dosed DIO mouse assessed as reduction in body weight gain administered daily for 7 consecutive days. Type of data set: functional, organism-based.
For data set [8], the system named is Mus musculus. Kind of data set: Anti-obesity activity against DIO mouse assessed as reduction in food intake at 25 mg/kg, ip administered daily for 7 consecutive days. Type of data set: functional, organism-based.
Data set [9] deals with Mus musculus. Kind of data set: Anti-obesity activity against DIO mouse assessed as blood glucose levels at 25 mg/kg, ip administered daily for 7 consecutive days measured after 2 hrs post last dose (reference value: 204 +/- 7 mg/dl). The class given is functional.

Calls of active or inactive are those of the source. Where a SMILES comes first, the peptide text is derived from it. The star is where a group is joined. Oleoyl = CCCCCCCC/C=C\CCCCCCCC(=O)*

A word on the Emax: it is the maximal effect, on the per cent scale that the assay sets. Broadly, the half-life is the time needed for the level to fall by half in the phase considered. For the compound `CCCCCCCC/C=C\CCCCCCCC(=O)N1Cc2ccccc2[C@H]1C(=O)O`, in data set [1], the Emax is 240%. Besides, the Stability entry in [2] is recorded as “Stable”. In addition, in [3], the half-life at 1 µM is 1.07 h.

`CCCCCCCC/C=C\CCCCCCCC(=O)N1Cc2ccccc2C[C@H]1C(=O)O`: the Emax in data set [1] is 187%.

Regarding `CCCCC/C=C\C/C=C\CCCCCCCC(=O)N1Cc2ccccc2[C@H]1C(=O)O`, in [1], the Emax amounted to 185%. Besides, the Stability entry in [2] is “Stable”. The half-life at 1 µM in data set [3] worked out at 1.07 h.

For the compound `CCCCCCCC/C=C\CCCCCCCC(=O)N1c2ccccc2C[C@H]1C(=O)O`, in data set [1], the Emax worked out at 146%.

Take `CCCCCCCCCCC/C=C\CCCCC(=O)N[C@@H](Cc1ccccc1)C(=O)O`: in [1], the Emax turned out to be 110%.

As to `CCCCCCCC/C=C\CCCCCCCC(=O)N1Cc2ccccc2[C@@H]1C(=O)O`, in [1], the Emax came out at 190%. Also, the Stability entry in [2] is recorded as “Stable”. Further, the half-life at 1 µM in data set [3] worked out at 1.07 h.

With `CCCCCCCC/C=C\CCCCCCCC(=O)N[C@@H](CC(C)C)C(=O)O`, the Emax in data set [1] turned out to be 178%. In addition, in data set [3], the half-life at 1 µM worked out at 0.133 h.

Consider `CCCCCCCC/C=C\CCCCCCCCNC(=O)NCC(=O)O`, for which the Emax in data set [1] is 104%.

Consider `CCCCCCCC/C=C\CCCCCCCCNC(=O)N[C@@H](Cc1ccccc1)C(=O)O`, for which, in [1], the Emax stood at 97%.

For `CCCCCCCC/C=C\CCCCCCCC(=O)N1CCC[C@H]1C(=O)O`, the Emax in data set [1] stood at 182%.

On to `CCCCCCCC/C=C\CCCCCCCC(=O)NCC(=O)NCC(=O)O` (Oleoyl-Gly-Gly-OH), for which the Emax in data set [1] is 206%.

Turning to `CCCCCCCC/C=C\CCCCCCCC(=O)N[C@@H](Cc1ccccc1)C(=O)O`, the Emax in [1] was determined as 161%.

For `CCCCC/C=C\C/C=C\C/C=C\C/C=C\CCCC(=O)N[C@@H](Cc1ccccc1)C(=O)O`, the Emax in data set [1] stood at 200%.

Take `CCCCCCCC/C=C\CCCCCCCC(=O)N[C@H](C(=O)O)[C@@H](C)CC`: the Emax in [1] stood at 167%. The half-life at 1 µM in [3] came to 0.133 h.

With `CCCCCCCC/C=C\CCCCCCCC(=O)NCCc1ccccc1`, the Emax in data set [1] worked out at 104%.

Regarding `CCCCCCCC/C=C/CCCCCCCC(=O)N[C@@H](Cc1ccccc1)C(=O)O`, the Emax in [1] is 107%.

On to `CCCCCCCC/C=C\CCCCCCCC(=O)N1CCc2ccccc2C1C(=O)O` (stereo not drawn), for which the Emax in data set [1] is 216%.

As for `CCCCCCCCCCCCCCCCCCCCCC(=O)N[C@@H](Cc1ccccc1)C(=O)O`, the Emax in [1] is 100%.

`CCCCC/C=C\C/C=C\CCCCCCCC(=O)N[C@@H](Cc1ccccc1)C(=O)O`: the Emax in data set [1] came out at 218%.

In the case of `CCCCCCCCCCCCCCCCCC(=O)N[C@@H](Cc1ccccc1)C(=O)O`, in data set [1], the Emax came out at 148%.

Turning to `CCCCCCCC/C=C\CCCCCCCC(=O)N[C@@H](Cc1c[nH]c2ccccc12)C(=O)O`, the Emax in [1] was determined as 147%.

Take `CCCCCCCC/C=C\CCCCCCCC(=O)N[C@H](Cc1ccccc1)C(=O)O`: the Emax in data set [1] came out at 173%.

For the compound `CCCCCCCC/C=C\CCCCCCCC(=O)N[C@@H](CCC(=O)O)C(=O)O`, in data set [1], the Emax came out at 106%.

In the case of `CCCCCCCCCCCC(=O)N[C@@H](Cc1ccccc1)C(=O)O`, the Emax in data set [1] came to 96%.

With `CC/C=C\C/C=C\C/C=C\C/C=C\C/C=C\CCCC(=O)N[C@@H](Cc1ccccc1)C(=O)O`, the Emax in data set [1] came to 259%.

Consider `CCCCCCCC/C=C\CCCCCCCCCC(=O)N[C@@H](Cc1ccccc1)C(=O)O`, for which the Emax in data set [1] was determined as 103%.

In the case of `CCCCCCCCCCCCCCCCCCCC(=O)N[C@@H](Cc1ccccc1)C(=O)O`, the Emax in data set [1] was 95%.

For the compound `CCC/C=C\C/C=C\C/C=C\CCCCCCC(=O)N[C@@H](Cc1ccccc1)C(=O)O`, in data set [1], the Emax was determined as 109%.

With `CCCCCCCC/C=C\CCCCCCCC(=O)N[C@@H](Cc1ccc(O)cc1)C(=O)O`, the Emax in data set [1] is 105%. In addition, the half-life at 1 µM in [3] turned out to be 0.133 h.

Take `CCCCC/C=C\C/C=C\CCCCCCCC(=O)N1Cc2ccccc2[C@@H]1C(=O)O`: in data set [1], the Emax worked out at 190%. In addition, in data set [2], the Stability entry was “Stable”. For the same compound, the half-life at 1 µM in data set [3] was 1.07 h. The Activity is 0.2 g in data set [4], -1.2 g in data set [5], “Dose-dependent effect” in [7] and 172 mg/dL in data set [9]. For the same compound, the result in data set [6] and in [8] was inactive.

Regarding `CCCCCC/C=C\CCCCCCCCCC(=O)N[C@@H](Cc1ccccc1)C(=O)O`, in data set [1], the Emax turned out to be 115%.

On to `CC/C=C\C/C=C\C/C=C\C/C=C\C/C=C\C/C=C\CCC(=O)N[C@@H](Cc1ccccc1)C(=O)O`, for which the Emax in data set [1] was 166%.

Take `CCCCCCCC/C=C\CCCCCCCC(=O)N1CCCC[C@H]1C(=O)O`: in data set [1], the Emax is 174%.

`CCCCCCCC/C=C\CCCCCCCC(=O)NCCC(=O)O`: in [1], the Emax was found to be 185%.

Regarding `CCCCCCCCCCCCCCCC(=O)N[C@@H](Cc1ccccc1)C(=O)O`, the Emax in data set [1] was 180%.

Take `CCCCCCCC/C=C\CCCCCCCC(=O)N[C@@H](CCC(N)=O)C(=O)O`: the Emax in data set [1] was determined as 164%.
